ChEMBL document CHEMBL3108662, “Controlled oxygen release from pyridone endoperoxides promotes cell survival under anoxic conditions” (J Med Chem, 2013)
Activity calls are given as the source filed them. The rule behind the calls is not given here.

Tests used:
[1] = system: 3T3; assay: Cytotoxicity against […] cells assessed as growth inhibition under normoxic condition at 29 to 580 uM measured over 4 days by WST-1 assay in presence of 100 ug/mL vitamin C; assay type: cell-based; conditions: 3t3, 96 h
Summary of the method: (§1)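 3T3 fibroblasts plated at 4000 cells/cm² in DMEM/F-12 with 10% FBS and 1% Pen/Strep. Compound in 1:50 H2O/DMSO was added at 10, 50, 100 or 200 µg/mL, alone or with vitamin C in water (100 or 500 µg/mL). Run normoxic (37°C, 5% CO2) or anoxic (N2-degassed medium, sealed bags under N2, no medium change, up to 4 days). WST-1 read at 450 nm after 3 h on days 1-4. Growth normalized to untreated control as 100%. Triplicates.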

[2] = system: 3T3; assay: Cytotoxicity against […] cells assessed as growth inhibition under anoxic condition at 29 uM measured over 4 days by WST-1 assay; assay type: cell-based; conditions: 3t3, 96 h; summary of the method: as §1
[3] = Cytotoxicity against rat primary smooth muscle cells assessed as growth inhibition under anoxic condition at 50 ug/mL measured over 4 days by WST-1 assay; assay type: cell-based; conditions: 96 h
Summary of the method: (§2)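 Primary smooth muscle cells freshly isolated from rat bladder, plated at 4000 cells/cm² in DMEM/F-12, 10% FBS, 1% Pen/Strep. Compound was added from 1:50 H2O/DMSO at 10–200 µg/mL, with or without vitamin C in water at 100 or 200 µg/mL. Normoxic (37°C, 5% CO2) or anoxic runs: N2-degassed medium, plates sealed under N2 for up to 4 days without medium change. WST-1 absorbance at 450 nm after 3 h, days 1-4. Normalized to untreated control as 100%. Triplicates.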

[4] = system: 3T3; assay: Cytotoxicity against […] cells under normoxic condition at 29 uM measured over 4 days by WST-1 assay in presence of 100 ug/mL vitamin C; assay type: cell-based; conditions: 3t3, 96 h; summary of the method: as §1
[5] = Induction of singlet oxygen release in water at 0.1 mM measured every 10 mins by SOSG assay in presence of 0.37 mM vitamin C; assay type: physicochemical; conditions: buffer, 100 µM
Summary of the method: (§3)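 Singlet oxygen sensor green was dissolved in MeOH. Compound was dissolved in MeOH, then diluted in water, with or without vitamin C dissolved in water. Fluorescence (ex/em 488/525 nm) recorded every 10 min at 37 °C. Blanks of SOSG or SOSG/vitamin C were subtracted. Triplicates.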

[6] = system: 3T3; assay: Cytotoxicity against […] cells under anoxic condition at 29 uM measured over 4 days by WST-1 assay in presence of 100 ug/mL vitamin C; assay type: cell-based; conditions: 3t3, 96 h; summary of the method: as §1
[7] = system: 3T3; assay: Cytotoxicity against […] cells assessed as growth inhibition under anoxic condition at 29 uM measured on day 1 by WST-1 assay in presence of 100 ug/mL vitamin C; assay type: cell-based; conditions: 3t3, 29 µM; summary of the method: as §1
[8] = Cytotoxicity against rat primary smooth muscle cells assessed as growth inhibition under normoxic condition measured over 4 days by WST-1 assay; assay type: cell-based; conditions: 96 h; summary of the method: as §2
[9] = Cytotoxicity against rat primary smooth muscle cells assessed as growth inhibition under normoxic condition at 50 ug/mL measured over 4 days by WST-1 assay; assay type: cell-based; conditions: 96 h; summary of the method: as §2
[10] = species: Rattus norvegicus; assay: Growth promoting activity in rat primary smooth muscle cells under normoxic condition at 29 uM measured over 4 days by WST-1 assay in presence of 100 ug/mL vitamin C; assay type: functional; summary of the method: as §2
[11] = Induction of oxygen release in H2O/D2O relative to DMSO-treated control; assay type: physicochemical
[12] = system: 3T3; assay: Cytotoxicity against […] cells assessed as growth inhibition under normoxic condition measured over 4 days by WST-1 assay; assay type: cell-based; conditions: 3t3, 96 h; summary of the method: as §1
[13] = system: 3T3; assay: Cytotoxicity against […] cells assessed as growth inhibition under anoxic condition at 29 to 580 uM measured over 4 days by WST-1 assay in presence of 100 ug/mL vitamin C; assay type: cell-based; conditions: 3t3, 96 h; summary of the method: as §1
[14] = Cytotoxicity against rat primary smooth muscle cells assessed as growth inhibition under anoxic condition at 50 ug/mL measured over 4 days by WST-1 assay in presence of 200 ug/mL vitamin C; assay type: cell-based; conditions: 96 h; summary of the method: as §2
[15] = system: 3T3; assay: Cytotoxicity against […] cells assessed as growth inhibition under normoxic condition at 50 ug/ml measured over 4 days by WST-1 assay in presence of vitamin C; assay type: cell-based; conditions: 3t3, 96 h; summary of the method: as §1
[16] = system: 3T3; assay: Cytotoxicity against […] cells assessed as growth inhibition under anoxic condition at 200 ug/ml measured over 4 days by WST-1 assay in presence of vitamin C relative to control; assay type: functional, cell-based; summary of the method: as §1
[17] = system: 3T3; assay: Cytotoxicity against […] cells assessed as growth inhibition under anoxic condition at 100 ug/ml measured on day 4 by WST-1 assay in presence of vitamin C relative to control; assay type: cell-based; summary of the method: as §1
[18] = species: Rattus norvegicus; assay: Growth promoting activity in rat primary smooth muscle cells under anoxic condition at 29 uM measured over 4 days by WST-1 assay in presence of 100 ug/mL vitamin C; assay type: functional; summary of the method: as §2
[19] = system: 3T3; assay: Cytotoxicity against […] cells assessed as growth inhibition under anoxic condition at 50 ug/ml measured over 4 days by WST-1 assay in presence of vitamin C; assay type: cell-based; conditions: 3t3, 96 h; summary of the method: as §1
[20] = Induction of singlet oxygen release in water at 0.1 mM measured every 10 mins by SOSG assay; assay type: physicochemical; conditions: buffer, 100 µM; summary of the method: as §3
[21] = Drug degradation in H2O/D2O assessed as byproduct formation at 37 degC by 1H-NMR spectroscopic analysis; assay type: physicochemical
[22] = system: 3T3; assay: Cytotoxicity against […] cells assessed as growth inhibition under normoxic condition at 100 ug/ml measured on day 4 by WST-1 assay in presence of vitamin C relative to control; assay type: cell-based; summary of the method: as §1
[23] = system: 3T3; assay: Growth promoting activity in […] cells under anoxic condition at 29 uM measured on day 1 by WST-1 assay in presence of 100 ug/mL vitamin C; assay type: functional, cell-based; summary of the method: as §1
[24] = species: Rattus norvegicus; assay: Growth promoting activity in rat primary smooth muscle cells under normoxic condition at 50 ug/mL measured over 4 days by WST-1 assay in presence of 100 to 200 ug/mL vitamin C; assay type: functional; summary of the method: as §2
[25] = system: 3T3; assay: Growth promoting activity in rat 3T3 cells under normoxic condition at 100 to 200 ug/mL measured on day 1 by WST-1 assay in presence of 500 ug/mL vitamin C; assay type: functional, cell-based; summary of the method: as §1
[26] = system: 3T3; assay: Cytotoxicity against […] cells assessed as growth inhibition under normoxic condition at 200 ug/ml measured over 4 days by WST-1 assay in presence of vitamin C relative to control; assay type: cell-based; conditions: 3t3, 96 h; summary of the method: as §1
[27] = Induction of oxygen release in H2O/D2O; assay type: physicochemical
[28] = Half life in H2O/D2O at 37 degC by 1H-NMR spectroscopic analysis; assay type: ADME
[29] = species: Rattus norvegicus; assay: Growth promoting activity in rat primary smooth muscle cells under anoxic condition at 50 ug/mL measured over 4 days by WST-1 assay in presence of 100 ug/mL vitamin C; assay type: functional
Summary of the method: (§4)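 Primary smooth muscle cells freshly isolated from rat bladder, seeded at 4000 cells/cm² in DMEM/10% FBS/1% Pen/Strep. Additive dissolved in 1:50 H₂O/DMSO and added at 10–200 µg/mL, with or without vitamin C (100 or 200 µg/mL). Normoxic at 37°C, 5% CO₂, or anoxic in sealed N₂-degassed medium, up to 4 days. WST-1 read on days 1–4 (3 h, A450). Triplicates, normalized to untreated = 100%.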

[30] = species: Rattus norvegicus; assay: Growth promoting activity in rat primary smooth muscle cells under normoxic condition at 10 to 50 ug/mL measured over 4 days by WST-1 assay; assay type: functional; summary of the method: as §4
[31] = Cytotoxicity against rat primary smooth muscle cells assessed as growth inhibition under anoxic condition up to 100 ug/mL measured over 4 days by WST-1 assay; assay type: cell-based; conditions: 96 h; summary of the method: as §4
[32] = Cytotoxicity against rat primary smooth muscle cells assessed as growth inhibition under normoxic condition at 100 to 200 ug/mL measured over 4 days by WST-1 assay; assay type: cell-based; conditions: 96 h; summary of the method: as §4
[33] = species: Rattus norvegicus; assay: Growth promoting activity in rat primary smooth muscle cells under normoxic condition at 100 to 200 ug/mL measured over 4 days by WST-1 assay; assay type: functional; summary of the method: as §4
[34] = system: 3T3; assay: Growth promoting activity in […] cells under anoxic condition at 500 ug/mL measured on day 1 by WST-1 assay; assay type: functional, cell-based
Summary of the method: (§5)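 3T3 fibroblasts seeded at 4000 cells/cm² in DMEM/10% FBS/1% Pen/Strep. Additive from 1:50 H₂O/DMSO at 10–200 µg/mL, with or without vitamin C (100 or 500 µg/mL). Normoxic at 37°C, 5% CO₂, or anoxic with N₂-degassed medium and N₂ glove-bag handling in sealed bags, no medium change, up to 4 days. Daily WST-1 (1:10, 3 h, A450). Triplicates, normalized to untreated control = 100%.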

[35] = system: 3T3; assay: Growth promoting activity in […] cells assessed as change in cell growth under anoxic condition at 100 ug/ml measured over 4 days by WST-1 assay; assay type: functional, cell-based; summary of the method: as §5
[36] = system: 3T3; assay: Cytotoxicity against […] cells assessed as growth inhibition under normoxic condition at 500 ug/mL after 2 days by WST-1 assay; assay type: cell-based; conditions: 3t3, 48 h; summary of the method: as §5

What does the source list for `COCCOCCOCCOC(=O)CN1C(=O)C2(C)C=CC1OO2` (configuration not stated)?
Activity [1]: Non-toxic; Activity [2]: Non-toxic; Activity [3]: Toxic; Activity [4]: Toxic; Activity [5]: Not Active; Activity [6]: Toxic; Activity [7]: Non-toxic; growth inhibition (GI) [8]: Dose-dependent effect; Activity [9]: Toxic; Activity [10]: Active; Activity [11]: 78%; growth inhibition (GI) [12]: Dose-dependent effect; Activity [13]: Non-toxic; Activity [14]: Toxic; Activity [15]: Toxic; Activity [16]: inactive; fold change (FC) [17]: 2; Activity [18]: Active; Activity [19]: Toxic; Activity [20]: Active; Drug degradation [21]: 20%; fold change (FC) [22]: 10; Activity [23]: Active; Activity [24]: Active; Activity [25]: Active; Activity [26]: Non-toxic

For `COCCOCCOCCOC(=O)CN1C(=O)C2C=CC1(C)OO2` (configuration not stated), which Activity [27] is on record?
Its Activity is 50%.

And the half-life [28]?
The half-life was 4 h.

What about the Drug degradation [21] of the same compound?
The Drug degradation was over 50%.

With `COCCOCCOCCOC(=O)CN1C(=O)C2(C)C=C(C)C1OO2` (configuration not stated) as the compound, how does the half-life [28] read?
Its half-life is 13 h.

And the Activity [11]?
Its Activity is 47%.

Which results are given for `COCCOCCOCCOC(=O)CN1C(=O)C2(C)C=C(C)C1(C)OO2` (configuration not stated)?
Activity [27]: 10%; half-life [28]: 15 h; Drug degradation [21]: > 50%

With `COCCOCCOCCOC(=O)Cn1cccc(C)c1=O` as the compound, how does the Activity [29] read?
Its Activity is “inactive”.

What about the Activity [30] of the same compound?
Its Activity is “inactive”.

And the Activity [31]?
The Activity was “Non-toxic”.

With `COCCOCCOCCOC(=O)CN1C(=O)C2C=CC1OO2` (configuration not stated) as the compound, how does the half-life [28] read?
Its half-life is 0.5 h.

What about the Activity [11] of the same compound?
Its Activity is 18%.

Which results are given for `COCCOCCOCCOC(=O)CN1C(=O)C2(C)C=CC1(C)OO2` (configuration not stated)?
Activity [27]: 50%; half-life [28]: 4 h; Drug degradation [21]: > 50%

Which results are given for `O=C1O[C@H]([C@@H](O)CO)C(O)=C1O` [ASCORBIC ACID]?
Activity [32]: Non-toxic; Activity [33]: inactive; Activity [34]: Active; Activity [35]: inactive; Activity [36]: Toxic
